Reference: ChEMBL document CHEMBL5038599, “Identification of Thiazoyl Guanidine Derivatives as Novel Antifungal Agents Inhibiting Ergosterol Biosynthesis for Treatment of Invasive Fungal Infections” (J Med Chem, 2021)
In brackets after ≈: the same amount, converted by molar mass. Activity calls are given as the source filed them. The calls are words filed in the database; no cut-off is given here.

Experiments:
Aspergillus fumigatus [1] = assay: Antifungal activity against Aspergillus fumigatus ATCC 204305 assessed as inhibition of fungal growth […] by broth microdilution method; type: functional
Candida albicans = assay: Antifungal activity against Candida albicans ATCC 90028 assessed as inhibition of fungal growth incubated for 24 hrs by broth microdilution method; type: functional
How it was run: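 Yeast cells were adjusted to about 2 × 10³ CFU/mL and broth microdilution was run for 24 h at 35 °C. Medium was YNB with 2% glucose and complete amino-acid mix, buffered to pH 7.0 with 50 mM MOPS. MIC was the lowest concentration giving >50% growth reduction versus untreated control, read by optical density at 600 nm.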

[2] = Metabolic stability in human liver microsomes assessed as parent compound remaining at 0.5 uM incubated for 30 mins by LC/MS/MS analysis; type: ADME, Microsome; settings: read-out: Stability
How it was run: (§1)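 Compound at 0.5 μM was incubated with liver microsomes at 0.5 mg protein/mL at 37 °C. Buffer was 50 mM Tris-HCl pH 7.4 with 150 mM KCl, 10 mM MgCl2 and 1 mM NADPH. Reactions were stopped at 0 and 30 min with MeCN/MeOH 1:1. Percent remaining was taken from LC/MS/MS peak area ratio, in duplicate.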

[3] = Metabolic stability in rat liver microsomes assessed as parent compound remaining at 0.5 uM incubated for 30 mins by LC/MS/MS analysis; type: ADME, Microsome; settings: read-out: Stability; how it was run: as §1
Aspergillus fumigatus [4] = assay: Antifungal activity against Aspergillus fumigatus ATCC 204305 assessed as inhibition of fungal growth incubated for 48 hrs in presence of 50% heat-inactivated bovine serum by broth microdilution method; type: functional; settings: ATCC 204305, 48 h, in the assay text read “incubated for 48 hrs” for “incubated for 24 hrs”
How it was run: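 Broth microdilution per CLSI M38-A2 with modifications. Conidia at about 1 × 10⁴ CFU/mL were grown for 48 h at 35 °C in YNB with 2% glucose and complete amino-acid mix, buffered to pH 7.0 with 50 mM MOPS. Medium was with or without 50% heat-inactivated bovine serum. MIC was the lowest concentration giving no visible growth.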

Aspergillus fumigatus [5] = assay: Antifungal activity against Aspergillus fumigatus ATCC 204305 assessed as inhibition of fungal growth incubated for 48 hrs by broth microdilution method; settings: ATCC 204305, 48 h
Aspergillus fumigatus [6] = assay: Antifungal activity against pan-azole resistant Aspergillus fumigatus SR47013 harbouring Cyp51A Y121F mutant assessed as inhibition of fungal growth incubated for 48 hrs by broth microdilution method; settings: SR47013, 48 h
[7] = Unbound fraction in Sprague-Dawley rat at 0.5 mg/kg, iv measured upto 1440 mins by LC/MS/MS analysis; type: ADME, organism-based; settings: in vivo
[8] = Clearance in Sprague-Dawley rat at 0.5 mg/kg, iv measured upto 1440 mins by LC/MS/MS analysis; type: ADME, organism-based; settings: in vivo
[9] = Volume of distribution at steady state in Sprague-Dawley rat at 0.5 mg/kg, iv measured upto 1440 mins by LC/MS/MS analysis; type: ADME, organism-based; settings: in vivo, read-out: Vdss
Mus musculus [10] = assay: In vivo antifungal activity against Aspergillus fumigatus infected in ICR mouse assessed as log reduction in fungal burden with 18S rRNA in kidney at 30 mg/kg, iv administered at 2 to 50 hrs post-inoculation and measured after 60 hrs by RT-qPCR analysis; type: functional
How it was run: (§2)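 Male ICR mice (5 weeks) were immunosuppressed with intraperitoneal cyclophosphamide, 150 mg/kg on day −4 and 100 mg/kg on day −1. Mice were infected intravenously with about 1.5 × 10⁵ conidia in saline. Tail-vein dosing was at 2, 16, 21, 26, 40, 45 and 50 h, in 5% DMSO/5% Cremophor EL/4% glucose or 5% glucose. Samples were taken at 60 h, five mice per group, and analysed by Dunnett's test against untreated controls.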

Mus musculus [11] = assay: In vivo antifungal activity against Aspergillus fumigatus infected in ICR mouse assessed as reduction in serum-galactomannan at 30 mg/kg, iv administered at 2 to 50 hrs post-inoculation and measured after 60 hrs by GM analysis; type: functional, organism-based; how it was run: as §2
[12] = AUC in ICR mouse at 30 mg/kg, iv measured upto 360 mins by LC/MS/MS analysis; type: ADME, organism-based; parameters: route intravenous, dose 30 mg/kg, time <=360; settings: in vivo
How it was run: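 Male ICR mice, 6 weeks old. Dosed iv via tail vein at 30 mg/10 mL/kg (n = 3). The test agent was a solution in 5% DMSO, 5% Cremophor EL and 4% glucose; the reference azole was in 5% glucose. Blood (EDTA-2K plus heparin) was taken at 5, 30, 60, 180 and 360 min and spun to plasma. Proteins were precipitated with methanol before LC/MS/MS.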

Aspergillus fumigatus [13] = assay: Inhibition of Sterol methyl transferase in Aspergillus fumigatus ATCC 204305 assessed as accumulation of lanosterol at 2 ug/mL measured per 100 mg of mycelia by LC/MS analysis (Rvb= 0 nmol); settings: dose 2.0 µg/ml
How it was run: (§3)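 Cultures of A. fumigatus ATCC 204305 (1 × 10⁴ CFU/mL in YNB with 2% glucose and amino-acid mix) were grown 24 h at 35 °C, then exposed to compound for 24 h. Mycelia were saponified in 25% ethanolic KOH at 85 °C for 1 h and extracted with n-hexane. Extracts were dried, redissolved in acetone at 200 μL per 100 mg dry mycelium, and analysed on a C18 column at 40 °C with acetonitrile gradient.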

Aspergillus fumigatus [14] = assay: Inhibition of Sterol methyl transferase in Aspergillus fumigatus ATCC 204305 assessed as accumulation of eburicol at 2 ug/mL measured per 100 mg of mycelia by LC/MS analysis (Rvb= 0 nmol); settings: dose 2.0 µg/ml; how it was run: as §3
Aspergillus fumigatus [15] = assay: Inhibition of Sterol methyl transferase in Aspergillus fumigatus ATCC 204305 assessed as accumulation of zymosterol at 2 ug/mL measured per 100 mg of mycelia by LC/MS analysis (Rvb= 0 nmol); settings: dose 2.0 µg/ml; how it was run: as §3
Aspergillus fumigatus [16] = assay: Inhibition of Sterol methyl transferase in Aspergillus fumigatus ATCC 204305 assessed as accumulation of ergosterol at 2 ug/mL measured per 100 mg of mycelia by LC/MS analysis (Rvb= 144 nmol); settings: dose 2.0 µg/ml; how it was run: as §3
Aspergillus fumigatus [17] = assay: Inhibition of Sterol methyl transferase in Aspergillus fumigatus ATCC 204305 assessed as accumulation of lanosterol at 0.5 ug/mL measured per 100 mg of mycelia by LC/MS analysis (Rvb= 0 nmol); settings: dose 0.5 µg/ml
How it was run: (§4)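 Conidia at 1 × 10⁴ CFU/mL were grown 24 h at 35 °C in YNB with 2% glucose and amino-acid mix, then compound was added and cultures ran a further 24 h. Mycelia were filtered and saponified in 25% ethanolic KOH at 85 °C for 1 h. Sterols were extracted into n-hexane, dried under N₂ at 40 °C and redissolved in acetone at 200 μL per 100 mg dry mycelium. Separation used a C18 column at 40 °C with an acetonitrile gradient.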

Aspergillus fumigatus [18] = assay: Inhibition of Sterol methyl transferase in Aspergillus fumigatus ATCC 204305 assessed as accumulation of eburicol at 0.5 ug/ml measured per 100 mg of mycelia by LC/MS analysis (Rvb= 0 nmol); settings: dose 0.5 µg/ml; how it was run: as §4
Aspergillus fumigatus [19] = assay: Inhibition of Sterol methyl transferase in Aspergillus fumigatus ATCC 204305 assessed as accumulation of zymosterol at 0.5 ug/mL measured per 100 mg of mycelia by LC/MS analysis (Rvb= 0 nmol); settings: dose 0.5 µg/ml; how it was run: as §4
Aspergillus fumigatus [20] = assay: Inhibition of Sterol methyl transferase in Aspergillus fumigatus ATCC 204305 assessed as accumulation of ergosterol at 0.5 ug/mL measured per 100 mg of mycelia by LC/MS analysis (Rvb= 144 nmol); settings: dose 0.5 µg/ml; how it was run: as §4

Row | SMILES | MIC50 (Aspergillus fumigatus [1]) [µg/mL] | MIC50 (Candida albicans) [µg/mL] | remaining at 0.5 h, 0.5 µM [2] [%] | remaining at 0.5 h, 0.5 µM [3] [%] | MIC50 (Aspergillus fumigatus [4]) [µg/mL] | MIC (Aspergillus fumigatus [5]) [µg/mL] | also measured
1 | Cc1ccc(Oc2ccccc2-c2csc(Nc3ccccn3)n2)c(C)c1 | > 16 | > 16 | – | – | – | – | –
2 | CS(=O)(=O)c1cccc(-c2nc(-c3csc(N=C4NCCCN4)n3)cs2)c1 | – | – | 85 | 47 | 16 | 4 (≈ 9.53 µM) | –
3 | C[C@@H](c1nc(-c2ccc(C#N)cc2)cs1)[C@](O)(Cn1cncn1)c1cc(F)ccc1F [ISAVUCONAZOLE] | – | – | – | – | – | 0.25 (≈ 0.571 µM) | MIC50 (Aspergillus fumigatus [6]): > 16 µg/mL
4 | Cc1ccc(Oc2ccccc2-c2nsc(N=C3NCCCN3)n2)c(C)c1 | > 16 | > 16 | – | – | – | – | –
5 | c1ccc(-c2nc(-c3csc(N=C4NCCCN4)n3)co2)cc1 | 16 (≈ 49.2 µM) | 0.063 (≈ 0.194 µM) | – | – | – | – | –
6 | Cc1ccc(Oc2ccccc2-c2cccc(N=C3NCCCN3)n2)c(C)c1 | 4 (≈ 10.7 µM) | 0.5 (≈ 1.34 µM) | – | – | – | – | –
7 | c1cc(-c2nc(-c3csc(N=C4NCCCN4)n3)cs2)ccn1 | – | – | 58 | 9 | 4 | 0.5 (≈ 1.46 µM) | –
8 | c1ccc(-c2nc(-c3csc(N=C4NCCCN4)n3)cs2)cc1 | 0.5 (≈ 1.46 µM) | < 0.063 | 83 | 31 | 8 | – | fraction unbound at 24 h [7]: 0.0104; clearance [8]: 33.1 mL/min/kg; Vd [9]: 7.25 L/kg
9 | Oc1ccc(-c2nc(-c3csc(N=C4NCCCN4)n3)cs2)cc1 | – | – | 86 | 53 | > 16 | 2 (≈ 5.59 µM) | –
10 | c1ccc(-c2cccc(-c3csc(N=C4NCCCN4)n3)c2)cc1 | 1 (≈ 2.99 µM) | < 0.063 | – | – | – | – | –
11 | Cc1ccc(Oc2ccccc2-c2csc(/N=C3\NCCCN3C)n2)c(C)c1 | > 16 | 8 (≈ 20.4 µM) | – | – | – | – | –
12 | c1ccc(-n2ccc(-c3csc(N=C4NCCCN4)n3)n2)cc1 | > 16 | 0.5 (≈ 1.54 µM) | 38 | 1.6 | – | – | –
13 | CS(=O)(=O)c1ccc(-c2nc(-c3csc(N=C4NCCCN4)n3)cs2)cc1 | – | – | 87 | 53 | 4 | 2 (≈ 4.77 µM) | log(activity) (Mus musculus [10]): 4; Activity (Mus musculus [11]): Active; AUC at 6 h [12]: 48.2 µg·h/mL; fraction unbound at 24 h [7]: 0.067; clearance [8]: 12.3 mL/min/kg; Vd [9]: 4.21 L/kg; Activity (Aspergillus fumigatus [13]): 40 nmol; Activity (Aspergillus fumigatus [14]): 1 nmol; Activity (Aspergillus fumigatus [15]): 0 nmol; Activity (Aspergillus fumigatus [16]): 102 nmol; MIC50 (Aspergillus fumigatus [6]): 2 µg/mL (≈ 4.77 µM)
14 | Cc1ccc(Oc2ccccc2-c2csc(N)n2)c(C)c1 | > 16 | 4 (≈ 13.5 µM) | – | – | – | – | –
15 | C[C@@H](c1ncncc1F)[C@](O)(Cn1cncn1)c1ccc(F)cc1F [VORICONAZOLE] | – | – | – | – | – | 0.5 (≈ 1.43 µM) | Activity (Mus musculus [10]): inactive; Activity (Mus musculus [11]): inactive; AUC at 6 h [12]: 222 µg·h/mL; Activity (Aspergillus fumigatus [17]): 1 nmol; Activity (Aspergillus fumigatus [18]): 34 nmol; Activity (Aspergillus fumigatus [19]): 0 nmol; Activity (Aspergillus fumigatus [20]): 99 nmol; MIC50 (Aspergillus fumigatus [6]): > 16 µg/mL
